Laboratory results as given in ChEMBL document CHEMBL1123067, “Evaluation of the brain-specific delivery of radioiodinated (iodophenyl)alkyl-substituted amines coupled to a dihydropyridine carrier” (J Med Chem, 1985).

Assays:
Assay type in all cases: ADME, organism-based
Rattus norvegicus [1] = assay: Distribution of radioactivity in kidney tissues of Sprague-Dawley rats after 30 min injection by intravenously; value ranges from 1.14-1.4; conditions: in vivo, iv, 0.5 h
How it was run: (§1)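 Female Sprague-Dawley rats, 10–12 weeks old (170–200 g), fed ad libitum, under ether anaesthesia. Each received 15.1 μCi of the ¹²⁵I-labelled pyridinium conjugate or 10.6 μCi of the dihydropyridine conjugate by lateral tail vein. Dose was in 20% Me2SO/saline with vitamin E (~5 mg/mL), 0.22-μm filtered. Five rats per time point. Tissue activity was read against injected-solution standards as % injected dose/g.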

Rattus norvegicus [2] = assay: Distribution of radioactivity in liver tissues of Sprague-Dawley rats after 30 min injection by intravenously; value ranges from 1.06-1.29; conditions: in vivo, iv, 0.5 h; how it was run: as §1
Rattus norvegicus [3] = assay: Distribution of radioactivity in liver tissues of Sprague-Dawley rats after 5 min injection by intravenously; value ranges from 1.06-2.71; conditions: in vivo, iv; how it was run: as §1
Rattus norvegicus [4] = assay: Distribution of radioactivity in liver tissues of Sprague-Dawley rats after 60 min injection by intravenously; value ranges from 0.47-1.17; conditions: in vivo, iv, 1 h; how it was run: as §1
Rattus norvegicus [5] = assay: Distribution of radioactivity in lung tissues of Sprague-Dawley rats after 15 min injection by intravenously; value ranges from 3.10-3.77; conditions: in vivo, iv, 0.25 h
How it was run: (§2)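 Female Sprague-Dawley rats, 10–12 weeks, 170–200 g, fed ad libitum, five per time point. Agent dissolved in minimal Me2SO, diluted with saline to 20% Me2SO, with vitamin E (~5 mg/mL) added, 0.22-µm filtered. 15.1 or 10.6 µCi (per agent) injected into lateral tail vein under ether. Lungs taken; % injected dose/g against injected-solution standards; mean (range).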

Rattus norvegicus [6] = assay: Distribution of radioactivity in kidney tissues of Sprague-Dawley rats after 5 min injection by intravenously; value ranges from 1.64-3.43; conditions: in vivo, iv; how it was run: as §1
Rattus norvegicus [7] = assay: Distribution of radioactivity in kidney tissues of Sprague-Dawley rats after 60 min injection by intravenously; value ranges from 0.89-1.19; conditions: in vivo, iv, 1 h; how it was run: as §1
Rattus norvegicus [8] = assay: Distribution of radioactivity in liver tissues of Sprague-Dawley rats after 15 min injection by intravenously; value ranges from 1.23-1.78; conditions: in vivo, iv, 0.25 h; how it was run: as §1
Rattus norvegicus [9] = assay: Distribution of radioactivity in heart tissues of Sprague-Dawley rats after 15 min injection by intravenously; value ranges from 2.24-2.58; conditions: in vivo, iv, 0.25 h
Rattus norvegicus [10] = assay: Distribution of radioactivity in lung tissues of Sprague-Dawley rats after 30 min injection by intravenously; value ranges from 2.26-2.89; conditions: in vivo, iv, 0.5 h; how it was run: as §2
Rattus norvegicus [11] = assay: Distribution of radioactivity in lung tissues of Sprague-Dawley rats after 5 min injection by intravenously; value ranges from 3.62-7.08; conditions: in vivo, iv; how it was run: as §2
Rattus norvegicus [12] = assay: Distribution of radioactivity in lung tissues of Sprague-Dawley rats after 60 min injection by intravenously; value ranges from 2.11-3.79; conditions: in vivo, iv, 1 h; how it was run: as §2
Rattus norvegicus [13] = assay: Distribution of radioactivity in brain tissues of Sprague-Dawley rats after 60 min injection by intravenously; value ranges from 0.76-1.42; conditions: in vivo, iv, 1 h
Rattus norvegicus [14] = assay: Distribution of radioactivity in blood tissues of Sprague-Dawley rats after 60 min injection by intravenously; value ranges from 0.28-0.37; conditions: in vivo, iv, 1 h
Rattus norvegicus [15] = assay: Distribution of radioactivity in heart tissues of Sprague-Dawley rats after 60 min injection by intravenously; value ranges from 1.68-2.23; conditions: in vivo, iv, 1 h; how it was run: as §1
Rattus norvegicus [16] = assay: Distribution of radioactivity in kidney tissues of Sprague-Dawley rats after 15 min injection by intravenously; value ranges from 1.42-1.82; conditions: in vivo, iv, 0.25 h; how it was run: as §1
Rattus norvegicus [17] = assay: Distribution of radioactivity in brain tissues of Sprague-Dawley rats after 15 min injection by intravenously; value ranges from 1.05-1.25; conditions: in vivo, iv, 0.25 h
Rattus norvegicus [18] = assay: Distribution of radioactivity in heart tissues of Sprague-Dawley rats after 30 min injection by intravenously; value ranges from 1.96-2.46; conditions: in vivo, iv, 0.5 h
Rattus norvegicus [19] = assay: Distribution of radioactivity in blood tissues of Sprague-Dawley rats after 15 min injection by intravenously; value ranges from 0.31-0.4; conditions: in vivo, iv, 0.25 h
Rattus norvegicus [20] = assay: Distribution of radioactivity in blood tissues of Sprague-Dawley rats after 30 min injection by intravenously; value ranges from 0.35-0.4; conditions: in vivo, iv, 0.5 h
Rattus norvegicus [21] = assay: Distribution of radioactivity in blood tissues of Sprague-Dawley rats after 5 min injection by intravenously; value ranges from 0.28-0.46; conditions: in vivo, iv
Rattus norvegicus [22] = assay: Distribution of radioactivity in heart tissues of Sprague-Dawley rats after 5 min injection by intravenously; value ranges from 2.36-3.96; conditions: in vivo, iv; how it was run: as §1
Rattus norvegicus [23] = assay: Distribution of radioactivity in brain tissues of Sprague-Dawley rats after 30 min injection by intravenously; value ranges from 0.81-1.26; conditions: in vivo, iv, 0.5 h
Rattus norvegicus [24] = assay: Distribution of radioactivity in brain tissues of Sprague-Dawley rats after 5 min injection by intravenously; value ranges from 0.97-2.17; conditions: in vivo, iv
[25] = Brain to blood ratio in Sprague-Dawley rats after 5 min injection by intravenously; conditions: rat, brain and blood, iv
How it was run: (§3)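 Female Sprague-Dawley rats, 10–12 weeks old (170–200 g), fed ad libitum. The ¹²⁵I-labelled agent was dissolved in minimal Me2SO, diluted with saline to a final 20% Me2SO, filtered (0.22 μm), and injected into a lateral tail vein under ether anaesthesia. Tissues were counted against samples of the injected solution and expressed as % injected dose/g (mean, range). Brain/blood ratio is from the means.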

[26] = Brain to blood ratio in Sprague-Dawley rats after 60 min injection by intravenously; conditions: rat, brain and blood, iv; how it was run: as §3
[27] = Brain to blood ratio in Sprague-Dawley rats after 30 min injection by intravenously; conditions: rat, brain and blood, iv; how it was run: as §3
[28] = Brain to blood ratio in Sprague-Dawley rats after 15 min injection by intravenously; conditions: rat, brain and blood, iv; how it was run: as §3
Rattus norvegicus [29] = assay: Distribution of radioactivity in liver tissues of Sprague-Dawley rats after 30 min injecton by intravenously; 0.54-0.89; conditions: in vivo, iv, 0.5 h; how it was run: as §1
Rattus norvegicus [30] = assay: Distribution of radioactivity in liver tissues of Sprague-Dawley rats after 60 min injecton by intravenously; 0.38-0.57; conditions: in vivo, iv, 1 h; how it was run: as §1
Rattus norvegicus [31] = assay: Distribution of radioactivity in kidney tissues of Sprague-Dawley rats after 30 min injecton by intravenously; 0.58-0.73; conditions: in vivo, iv, 0.5 h; how it was run: as §1
Rattus norvegicus [32] = assay: Distribution of radioactivity in kidney tissues of Sprague-Dawley rats after 5 min injecton by intravenously; 1.73-2.64; conditions: in vivo, iv; how it was run: as §1
Rattus norvegicus [33] = assay: Distribution of radioactivity in kidney tissues of Sprague-Dawley rats after 60 min injecton by intravenously; 0.49-0.57; conditions: in vivo, iv, 1 h; how it was run: as §1
Rattus norvegicus [34] = assay: Distribution of radioactivity in liver tissues of Sprague-Dawley rats after 15 min injecton by intravenously; 0.81-1.18; conditions: in vivo, iv, 0.25 h; how it was run: as §1
Rattus norvegicus [35] = assay: Distribution of radioactivity in lung tissues of Sprague-Dawley rats after 15 min injecton by intravenously; 0.58-0.86; conditions: in vivo, iv, 0.25 h; how it was run: as §2
Rattus norvegicus [36] = assay: Distribution of radioactivity in lung tissues of Sprague-Dawley rats after 30 min injecton by intravenously; 0.54-0.7; conditions: in vivo, iv, 0.5 h; how it was run: as §2
Rattus norvegicus [37] = assay: Distribution of radioactivity in lung tissues of Sprague-Dawley rats after 5 min injecton by intravenously; 0.76-0.91; conditions: in vivo, iv; how it was run: as §2
Rattus norvegicus [38] = assay: Distribution of radioactivity in lung tissues of Sprague-Dawley rats after 60 min injecton by intravenously; 0.5-0.65; conditions: in vivo, iv, 1 h; how it was run: as §2
Rattus norvegicus [39] = assay: Distribution of radioactivity in brain tissues of Sprague-Dawley rats after 5 min injecton by intravenously; 0.05-0.07; conditions: in vivo, iv
Rattus norvegicus [40] = assay: Distribution of radioactivity in brain tissues of Sprague-Dawley rats after 60 min injecton by intravenously; 0.03-0.06; conditions: in vivo, iv, 1 h
Rattus norvegicus [41] = assay: Distribution of radioactivity in blood tissues of Sprague-Dawley rats after 5 min injecton by intravenously; 1.0-1.24; conditions: in vivo, iv
Rattus norvegicus [42] = assay: Distribution of radioactivity in heart tissues of Sprague-Dawley rats after 60 min injecton by intravenously; 0.58-0.75; conditions: in vivo, iv, 1 h; how it was run: as §1
Rattus norvegicus [43] = assay: Distribution of radioactivity in kidney tissues of Sprague-Dawley rats after 15 min injecton by intravenously; 0.62-0.92; conditions: in vivo, iv, 0.25 h; how it was run: as §1
Rattus norvegicus [44] = assay: Distribution of radioactivity in blood tissues of Sprague-Dawley rats after 60 min injecton by intravenously; 0.58-0.77; conditions: in vivo, iv, 1 h
Rattus norvegicus [45] = assay: Distribution of radioactivity in brain tissues of Sprague-Dawley rats after 15 min injecton by intravenously; 0.03-0.06; conditions: in vivo, iv, 0.25 h
Rattus norvegicus [46] = assay: Distribution of radioactivity in heart tissues of Sprague-Dawley rats after 15 min injecton by intravenously; 0.68-0.84; conditions: in vivo, iv, 0.25 h
Rattus norvegicus [47] = assay: Distribution of radioactivity in heart tissues of Sprague-Dawley rats after 30 min injecton by intravenously; 0.58-0.82; conditions: in vivo, iv, 0.5 h; how it was run: as §1
Rattus norvegicus [48] = assay: Distribution of radioactivity in blood tissues of Sprague-Dawley rats after 15 min injecton by intravenously; 0.72-1.03; conditions: in vivo, iv, 0.25 h
Rattus norvegicus [49] = assay: Distribution of radioactivity in blood tissues of Sprague-Dawley rats after 30 min injecton by intravenously; 0.65-0.83; conditions: in vivo, iv, 0.5 h
Rattus norvegicus [50] = assay: Distribution of radioactivity in heart tissues of Sprague-Dawley rats after 5 min injecton by intravenously; 0.79-0.85; conditions: in vivo, iv; how it was run: as §1
Rattus norvegicus [51] = assay: Distribution of radioactivity in brain tissues of Sprague-Dawley rats after 30 min injecton by intravenously; 0.03-0.06; conditions: in vivo, iv, 0.5 h
Rattus norvegicus [52] = assay: Distribution of radioactivity in liver tissues of Sprague-Dawley rats after 5 min injecton by intravenously; 1.03-1.31; conditions: in vivo, iv; how it was run: as §1

`CN1C=CCC(C(=O)Nc2ccc([125I])cc2)=C1` gave a Distribution (Rattus norvegicus [1]) of 1.23%, a Distribution (Rattus norvegicus [2]) of 1.18% and a Distribution (Rattus norvegicus [3]) of 1.65%. It also gave a Distribution (Rattus norvegicus [4]) of 0.82%, a Distribution (Rattus norvegicus [5]) of 3.3% and a Distribution (Rattus norvegicus [6]) of 2.36%. The Distribution (Rattus norvegicus [7]) was 1.07%, the Distribution (Rattus norvegicus [8]) was 1.56% and the Distribution (Rattus norvegicus [9]) was 2.43%. For the same molecule, the Distribution (Rattus norvegicus [10]) was 2.43%, the Distribution (Rattus norvegicus [11]) was 4.61% and the Distribution (Rattus norvegicus [12]) was 2.77%. The Distribution (Rattus norvegicus [13]) was 1.12%, the Distribution (Rattus norvegicus [14]) was 0.31% and the Distribution (Rattus norvegicus [15]) was 1.88%. The Distribution (Rattus norvegicus [16]) was 1.56%, the Distribution (Rattus norvegicus [17]) was 1.16% and the Distribution (Rattus norvegicus [18]) was 2.18%. The Distribution (Rattus norvegicus [19]) was 0.35%, the Distribution (Rattus norvegicus [20]) was 0.38% and the Distribution (Rattus norvegicus [21]) was 0.37%. It also gave a Distribution (Rattus norvegicus [22]) of 2.86%, a Distribution (Rattus norvegicus [23]) of 1.01% and a Distribution (Rattus norvegicus [24]) of 1.14%. The Kp at 5 min [25] was 3.87, the Kp at 1 h [26] was 3.6 and the Kp at 0.5 h [27] was 2.66. For the same molecule, the Kp at 0.25 h [28] was 3.29.
In the case of `C[n+]1cccc(C(=O)Nc2ccc([125I])cc2)c1.[I-]`, the Distribution (Rattus norvegicus [29]) is reported as 0.71%, the Distribution (Rattus norvegicus [30]) is reported as 0.49% and the Distribution (Rattus norvegicus [31]) is reported as 0.65%. The Distribution (Rattus norvegicus [32]) was 2.1%, the Distribution (Rattus norvegicus [33]) was 0.53% and the Distribution (Rattus norvegicus [34]) was 1.04%. For the same molecule, the Distribution (Rattus norvegicus [35]) was 0.72%, the Distribution (Rattus norvegicus [36]) was 0.62% and the Distribution (Rattus norvegicus [37]) was 0.84%. It also gave a Distribution (Rattus norvegicus [38]) of 0.57%, a Distribution (Rattus norvegicus [39]) of 0.06% and a Distribution (Rattus norvegicus [40]) of 0.04%. The Distribution (Rattus norvegicus [41]) was 1.11%, the Distribution (Rattus norvegicus [42]) was 0.67% and the Distribution (Rattus norvegicus [43]) was 0.74%. For the same molecule, the Distribution (Rattus norvegicus [44]) was 0.67%, the Distribution (Rattus norvegicus [45]) was 0.05% and the Distribution (Rattus norvegicus [46]) was 0.76%. For the same molecule, the Distribution (Rattus norvegicus [47]) was 0.68%, the Distribution (Rattus norvegicus [48]) was 0.87% and the Distribution (Rattus norvegicus [49]) was 0.75%. For the same molecule, the Distribution (Rattus norvegicus [50]) was 0.83%, the Distribution (Rattus norvegicus [51]) was 0.04% and the Distribution (Rattus norvegicus [52]) was 1.18%.
